In assay [1] the target is Histamine H2 receptor (Cavia porcellus) (UniProt P47747). As to the kind of experiment: Potency relative to histamine calculated from mean pD2 value in guinea pig right atrium. The assay is classed as functional, tissue-based. Conditions: Cardiac atrium. The procedure, abridged: (§1)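 Spontaneously beating isolated guinea pig right atrium with a positive chronotropic read-out. Cumulative concentration-response curves were run against histamine dihydrochloride as the standard. Incubation after each concentration was usually 25 min, adjusted until equilibrium. H2 selectivity was checked with cimetidine (10 µM and 1 µM) and metoprolol (1 µM). Potency relative to histamine = 1 was calculated from mean pD2 values.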

For assay [2] the target is unchanged. Briefly: Histamine H2 receptor agonistic activity (as a measure of agonism) at the isolated right atrium of guinea pig, activity relative to histamine. The note with it: Cardiac atrium. The assay is classed as functional, tissue-based. Put shortly:
as §1

The species named for assay [3] is Cavia porcellus. Briefly: Chronotropic effect assessed from maximal increase in delta LV (dp/dtmax) in isolated perfused guinea pig heart. The assay is classed as functional. The note with it: in the assay text read “Inotropic effect” for “Chronotropic effect”. The procedure, abridged:
(§2)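 Langendorff-perfused isolated guinea pig heart. Compounds were given as a bolus injected into the perfusion stream, with impromidine as reference. Net increases in LV dp/dtmax, heart rate and coronary flow were expressed against impromidine = 100% in a control group (n = 6 each). Relative potency was taken from molar ED50 ratios versus impromidine = 100%.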

The species entered for assay [4] is Cavia porcellus. As to the kind of experiment: Relative potency with impromidine (100%) in isolated perfused guinea pig heart. The assay is classed as functional. Put shortly:
as §2

For assay [5], the target named is Histamine H2 receptor (Cavia porcellus) (UniProt P47747). As to the kind of experiment: Histamine H2 receptor agonism relative to histamine on isolated guinea pig right atrium. Format: functional, tissue-based. Conditions: Cardiac atrium. Put shortly: as §1
The target is the same in assay [6]. Briefly: Intrinsic activity (as a measure of agonism) on electrically stimulated papillary muscle of guinea pig. Format: functional, tissue-based. Conditions: Muscle tissue. The procedure, abridged: (§3)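 Isolated right-ventricular papillary muscle from guinea pig, electrically paced at 1 Hz with 1 ms pulses, in Krebs-Henseleit solution gassed with O2/CO2 95:5 at 32.5 °C. Compounds were tested as hydrohalide salts. Cumulative concentration-response curves of contractile force were run against histamine as the standard agonist. […] relative potency were taken from pD2, with histamine maximum = 1.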

For assay [7], the species on record is Cavia porcellus. Briefly: Increase in coronary flow with maximal inotropic response in isolated perfused guinea pig heart. The assay is classed as functional. More on the design: unit not given beside the values. The procedure, abridged: as §2
For assay [8], the species on record is Cavia porcellus. As to the kind of experiment: Increase in heart rate with maximal inotropic response in isolated perfused guinea pig heart. More on the design: unit not given beside the values. The assay is classed as functional. The procedure, abridged:
as §2

For a further assay, the target named is Histamine H1 receptor (Cavia porcellus, UniProt P31389). As to the kind of experiment: Antagonist activity at histamine H1 receptor against histamine in isolated ileum of guinea pig. Format: functional, tissue-based. The note with it: read-out: pA2 (converted). The procedure, abridged: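 Isolated guinea pig ileum contracted by histamine, with histamine dihydrochloride as the standard agonist in cumulative dose-response curves. pA2 was derived. For compounds that depressed the histamine maximum at 10 µM, -log KB was taken at 3 µM antagonist from log(DR-1) = log[ant.] - log KB.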

Assay [9] has as its target Histamine H2 receptor (Cavia porcellus) (UniProt P47747). As to the kind of experiment: Agonistic activity relative to histamine on electrically stimulated papillary muscle of guinea pig. The assay is classed as functional, tissue-based. Conditions: Muscle tissue. The procedure, abridged:
as §3

Each structure is given as a SMILES string.

Sequence of Histamine H2 receptor (Cavia porcellus) (P47747 whole entry): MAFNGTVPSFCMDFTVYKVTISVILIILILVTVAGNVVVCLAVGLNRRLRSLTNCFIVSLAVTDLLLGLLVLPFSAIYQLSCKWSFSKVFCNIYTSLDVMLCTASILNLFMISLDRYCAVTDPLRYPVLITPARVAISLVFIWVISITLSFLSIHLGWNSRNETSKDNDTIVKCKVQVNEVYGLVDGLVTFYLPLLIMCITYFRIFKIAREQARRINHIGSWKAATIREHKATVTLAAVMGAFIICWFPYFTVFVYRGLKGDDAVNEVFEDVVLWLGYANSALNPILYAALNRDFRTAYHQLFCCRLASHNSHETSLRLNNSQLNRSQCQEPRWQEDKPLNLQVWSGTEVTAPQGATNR
Sequence of Histamine H1 receptor (P31389 whole entry): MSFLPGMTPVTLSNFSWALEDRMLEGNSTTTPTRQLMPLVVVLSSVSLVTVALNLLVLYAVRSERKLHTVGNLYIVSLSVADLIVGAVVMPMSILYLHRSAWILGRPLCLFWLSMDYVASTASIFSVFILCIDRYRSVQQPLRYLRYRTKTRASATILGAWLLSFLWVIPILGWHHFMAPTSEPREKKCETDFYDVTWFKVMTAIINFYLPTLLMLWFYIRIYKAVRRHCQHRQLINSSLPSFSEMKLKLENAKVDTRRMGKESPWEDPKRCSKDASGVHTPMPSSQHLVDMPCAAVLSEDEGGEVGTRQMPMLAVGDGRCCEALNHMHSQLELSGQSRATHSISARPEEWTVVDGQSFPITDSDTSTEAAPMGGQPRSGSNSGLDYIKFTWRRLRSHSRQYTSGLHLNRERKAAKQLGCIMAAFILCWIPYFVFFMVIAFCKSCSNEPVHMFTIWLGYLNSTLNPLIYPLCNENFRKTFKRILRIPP

With `N=C(NCCCc1c[nH]cn1)NCCC(c1cc(F)cc(F)c1)c1ccccn1` (configuration not stated), the values for the Relative potency (in [1]; in the assay filed under Cavia porcellus [4]) were 112 and 244, respectively. The figures for the Intrinsic activity in assay [2] and in assay [6] were 1 and 0.8, respectively. Further, the “Delta LV” value in the assay listed under Cavia porcellus [3] is recorded as 129. The pD2 in assay [5] was determined as 8.05; in [9], 7.91. This compound also registered a Delta coronary flow in the assay listed under Cavia porcellus [7] of 182. Also, the Delta heart rate in the assay listed under Cavia porcellus [8] came to 79. The Kb at Histamine H1 receptor is 0.275 µM.
With `N=C(NCCCc1c[nH]cn1)NCCC(c1ccc(F)cc1)c1ccccn1` (configuration not stated) [ARPROMIDINE], the results for the Relative potency (in assay [1]; in the assay filed under Cavia porcellus [4]) were 102 and 146, respectively. Moreover, the Intrinsic activity was 1 in assay [2] and 0.8 in [6]. Besides, in the assay listed under Cavia porcellus [3], the “Delta LV” value is 97. Besides, the pD2 in assay [5] was found to be 8.01; in assay [9], 7.94. In the assay filed under Cavia porcellus [7], this compound had a Delta coronary flow of 143. In the assay filed under Cavia porcellus [8], the Delta heart rate worked out at 57.
As to `N=C(NCCCc1c[nH]cn1)NCCC(c1ccccn1)c1ccc(Cl)cc1Cl` (configuration not stated), the Relative potency in [1] is 52.5. Moreover, the Intrinsic activity in assay [2] is 0.9. The pD2 in [5] was determined as 7.72. Further, the Kb on Histamine H1 receptor is 0.288 µM.
For the compound `N=C(NCCCc1c[nH]cn1)NCC(c1ccccc1)c1ccccn1` (configuration not stated), the Relative potency in [1] is 2.2. In assay [2], this compound gave an Intrinsic activity of 1. Further, in assay [5], the pD2 was 6.35. The Kb at Histamine H1 receptor was 3.31 µM.
For `N=C(NCCCc1c[nH]cn1)NCCC(c1ccccn1)c1ccccn1` the same measures were 7.9, 1, 6.9 and 0.389 µM.
For the compound `N=C(NCCCc1c[nH]cn1)NCCC(c1ccccn1)c1ccccc1F` (configuration not stated), the Relative potency in assay [1] is 28.8. In assay [2], the Intrinsic activity amounted to 1. This compound also gave a pD2 in assay [5] of 7.46. Also, the Kb at Histamine H1 receptor was 0.437 µM.
With `N=C(NCCCc1c[nH]cn1)NCCC(c1ccccc1)c1ccc(Cl)c(Cl)c1` (configuration not stated), the Relative potency in [1] is 28.8. The Intrinsic activity in assay [2] amounted to 1; in [6], 0.6. The pD2 in assay [5] turned out to be 7.46; in [9], 6.03. The Kb at Histamine H1 receptor is 0.195 µM.
For `N/C(=N\CCC(O)(c1ccc(F)cc1)c1ccccn1)NCCCc1c[nH]cn1` (configuration not stated), the Relative potency in assay [1] is 26.3. Further, the Intrinsic activity in [2] was found to be 0.9. For the same compound, in [5], the pD2 is 7.42. Besides, the Kb at Histamine H1 receptor is 0.115 µM.
Consider `N=C(NCCCc1c[nH]cn1)NCCC(c1ccc(C(F)(F)F)cc1)c1ccccn1` (configuration not stated), for which, in [1], the Relative potency was 57.5. The Intrinsic activity in [2] and in assay [6] was 0.9 throughout. Also, the pD2 turned out to be 7.76 in assay [5] and 7.23 in assay [9]. For the same compound, the Kb at Histamine H1 receptor is 0.282 µM.
For `N/C(=N\CCC(c1cccc(N)c1)c1ccccn1)NCCCc1c[nH]cn1` (configuration not stated), in [1], the Relative potency is 24. The Intrinsic activity in assay [2] was found to be 0.9. The compound also gave a pD2 in assay [5] of 7.38. In addition, the Kb on Histamine H1 receptor is 0.851 µM.
Regarding `CN(CCC(c1ccc(F)cc1)c1ccccn1)C(=N)NCCCc1c[nH]cn1` (configuration not stated), the Relative potency in assay [1] was 0.25. In [2], this compound had an Intrinsic activity of 0.8. The pD2 in assay [5] is 5.4. The Kb on Histamine H1 receptor was 1.1 µM.
Take `N=C(NCCCc1c[nH]cn1)NCCC(c1cccc(F)c1)c1ccccn1` (configuration not stated): the Relative potency in [1] was 75.9. Besides, the Intrinsic activity is 1 in assay [2] and 0.5 in assay [6]. Besides, the pD2 in [5] turned out to be 7.88; in assay [9] it was 7.79. Also, the Kb at Histamine H1 receptor is 0.158 µM.
On to `N/C(=N\CCC(c1cccc([N+](=O)[O-])c1)c1ccccn1)NCCCc1c[nH]cn1` (configuration not stated), for which the Relative potency in assay [1] was 8.1. The Intrinsic activity in [2] is 0.9. The same compound displayed a pD2 in [5] of 6.91. Besides, the Kb at Histamine H1 receptor was 1.7 µM.
For `N=C(NC/C=C(\c1ccc(F)cc1)c1ccccn1)NCCCc1c[nH]cn1` the same measures were 29.5, 1, 7.47 and 0.347 µM.
For `Cc1[nH]cnc1CSCCNC(=N)NCCCc1c[nH]cn1` [IMPROMIDINE], the “Delta LV” value in the assay listed under Cavia porcellus [3] is given as 100. For the same compound, in the assay filed under Cavia porcellus [4], the Relative potency amounted to 100. In the assay filed under Cavia porcellus [7], this compound displayed a Delta coronary flow of 100. Besides, the Delta heart rate in the assay filed under Cavia porcellus [8] is reported as 100.
Take `N=C(NCCCc1c[nH]cn1)NCCCC(c1ccc(F)cc1)c1ccccn1` (configuration not stated): the Relative potency in assay [1] is 7.4. The Intrinsic activity in assay [2] was 0.9. This compound showed a pD2 in assay [5] of 6.87. Besides, the Kb on Histamine H1 receptor is 0.0468 µM.
For the compound `NC(=NCCC(c1ccc(F)cc1)c1ccccn1)NCCCc1cnc[nH]1` (configuration not stated) [ARPROMIDINE], the Kb on Histamine H1 receptor was 0.0224 µM.
Regarding `N=C(NCCCc1c[nH]cn1)NCCC(Cc1ccccc1)c1ccc(F)cc1` (configuration not stated), the Relative potency in assay [1] was 1.5. The Intrinsic activity in assay [2] was 0.8. In addition, the pD2 in assay [5] stood at 6.17. Besides, the Kb at Histamine H1 receptor is 0.141 µM.
Take `N=C(NCCCc1c[nH]cn1)NCCC(c1ccccc1)c1ccc(F)cc1` (configuration not stated): in assay [1], the Relative potency was 53.7. Moreover, the Intrinsic activity in assay [2] worked out at 1; in [6] it was 0.7. Besides, the pD2 in [5] was determined as 7.73; in [9] it was 7.45. At Histamine H1 receptor, the Kb was 0.0347 µM.
For `N=C(NCCCc1c[nH]cn1)NCCC(c1cccc(Cl)c1)c1ccccn1` (configuration not stated), the Relative potency in assay [1] was 87.1; in the assay filed under Cavia porcellus [4], 199. The figures for the Intrinsic activity in assay [2] and in [6] were 1 and 0.6, respectively. Besides, the “Delta LV” value in the assay filed under Cavia porcellus [3] is given as 103. The pD2 came out at 7.94 in assay [5] and 7.71 in assay [9]. The compound also yielded a Delta coronary flow in the assay filed under Cavia porcellus [7] of 79. This compound also had a Delta heart rate in the assay filed under Cavia porcellus [8] of 96.
For `N=C(NCCCc1c[nH]cn1)NCCCC(c1ccccc1)c1ccccn1` (configuration not stated), the Relative potency in assay [1] was 4.1. This compound gave an Intrinsic activity in assay [2] of 1. This compound came in with a pD2 in assay [5] of 6.61.
Turning to `COc1ccc(C(CC/N=C(\N)NCCCc2c[nH]cn2)c2ccccn2)cc1` (configuration not stated), in assay [1], the Relative potency is 27.5. Moreover, the Intrinsic activity turned out to be 1 in assay [2] and 0.5 in assay [6]. Also, the results for the pD2 in [5] and in assay [9] were 7.44 and 7, respectively. In addition, the Kb on Histamine H1 receptor was 0.269 µM.
As to `N=C(NCCCc1c[nH]cn1)NCCC(c1ccc(F)cc1)c1cccnc1` (configuration not stated), the Relative potency in [1] is 123. Also, the Intrinsic activity in assay [2] came out at 1; in [6], 0.8. Also, the pD2 in assay [5] came to 8.09; in [9], 7.91.
In the case of `N=C(NCCCc1c[nH]cn1)NCCSC(c1ccccc1)c1ccccn1` (configuration not stated), the Relative potency in [1] was 4. The compound further returned an Intrinsic activity in assay [2] of 1. The compound further showed a pD2 in assay [5] of 6.6.
Regarding `N=C(NCCCc1c[nH]cn1)NCCC(c1ccccn1)c1cccs1` (configuration not stated), the Relative potency in assay [1] is 14.5. Also, the Intrinsic activity in [2] was 1. This compound registered a pD2 in assay [5] of 7.16. The Kb on Histamine H1 receptor is 0.0457 µM.
Consider `N=C(NCCCc1c[nH]cn1)NCCC(c1cc(Cl)cc(Cl)c1)c1ccccn1` (configuration not stated), for which the Relative potency in assay [1] was 23.4. In addition, in [2], the Intrinsic activity turned out to be 1. In addition, in assay [5], the pD2 worked out at 7.37. Moreover, the Kb on Histamine H1 receptor was 0.0437 µM.
Take `N=C(NCCCc1c[nH]cn1)NCCC(c1cccc(C(F)(F)F)c1)c1ccccn1` (configuration not stated): the Relative potency in assay [1] is 26.9. The Intrinsic activity in assay [2] amounted to 1; in assay [6] it was 0.7. Moreover, the pD2 is 7.43 in assay [5] and 7.44 in assay [9]. In addition, the Kb at Histamine H1 receptor was 0.525 µM.

The record behind these values is ChEMBL document CHEMBL1124639, “Synthesis and in vitro pharmacology of arpromidine and related phenyl(pyridylalkyl)guanidines, a potential new class of positive inotropic drugs” (J Med Chem, 1989).
